Results of several laboratories.
Protocols differ between the studies behind these lines.
Organism: Klebsiella pneumoniae
Observed: microbial growth

SMILES	method	strain	time	MIC
CO[C@@]1(NC(=O)Cc2cccs2)C(=O)N2C(C(=O)O)=C(COC(N)=O)CS[C@@H]21	broth dilution	ATCC43816		1 µg/mL
O=C(O)c1cn(C2CC2)c2cc(N3CCNCC3)c(F)cc2c1=O	broth dilution	ATCC700603		> 512 µg/mL
CCCCCCC#Cc1cncc(-c2nnc(SCc3ccc([N+](=O)[O-])o3)n2CCCN)c1	broth dilution	DSM30104		> 64 µg/mL
O=C(O)c1cn(C2CC2)c2cc(N3CCNCC3)c(F)cc2c1=O	broth dilution	ATCC27736	16 h	0.1 µM
Cc1nnc(SCC2=C(C(=O)O)N3C(=O)[C@@H](NC(=O)Cn4cnnn4)[C@H]3SC2)s1	broth dilution	ATCC43816		1 µg/mL
C[C@@H](O)[C@H]1C(=O)N2C(C(=O)O)=C(S[C@@H]3CN[C@H](C(=O)N(C)C)C3)[C@H](C)[C@H]12	broth dilution	ATCC13883		0.125 µg/mL
CO/N=C(\C(=O)N[C@@H]1C(=O)N2C(C(=O)O)=C(CSc3nc(=O)c(=O)[nH]n3C)CS[C@H]12)c1csc(N)n1	broth dilution	ATCC700603		> 512 µg/mL
O=C(N[C@H](CO)[C@H](O)c1ccc([N+](=O)[O-])cc1)C(Cl)Cl	broth dilution	ATCC43816		4 µg/mL
Cc1onc(-c2ccccc2)c1C(=O)N[C@@H]1C(=O)N2[C@@H]1SC(C)(C)[C@@H]2C(=O)O	broth dilution	ATCC700603		8 µg/mL
CCCCCCC#Cc1cncc(-c2nnc(SCc3cc([N+](=O)[O-])cc([N+](=O)[O-])c3)n2CCOC2OC(CN)C(O)C2O)c1 (stereo not drawn)	broth dilution	DSM30104		> 64 µg/mL
CN(C)[C@@H]1C(O)=C(C(N)=O)C(=O)[C@@]2(O)C(O)=C3C(=O)c4c(O)cccc4[C@@](C)(O)[C@H]3C[C@@H]12	broth dilution	ATCC10031	12 h	0.13 µg/mL
CC1(C)S[C@@H]2[C@H](NC(=O)[C@H](N)c3ccc(O)cc3)C(=O)N2[C@H]1C(=O)O	broth dilution	ATCC13883		> 64 µg/mL
C[C@H]1COc2c(N3CCN(C)CC3)c(F)cc3c(=O)c(C(=O)O)cn1c23	broth dilution	ATCC43816		< 0.5 µg/mL
CN(C)[C@@H]1C(O)=C(C(N)=O)C(=O)[C@@]2(O)C(O)=C3C(=O)c4c(O)cccc4[C@@](C)(O)[C@H]3C[C@@H]12	broth dilution	ATCC13883		1 µg/mL
CN(C)[C@@H]1C(O)=C(C(N)=O)C(=O)[C@@]2(O)C(O)=C3C(=O)c4c(O)cccc4[C@@](C)(O)[C@H]3C[C@@H]12	broth dilution	ATCC43816		2 µg/mL
[H]/N=C(\N/C(=N/[H])NCCCCCCNC(=N)NC(=N)Nc1ccc(Cl)cc1)Nc1ccc(Cl)cc1		ATCC4352		1 µM
CCCCCCC#Cc1cncc(-c2nnc(SCc3cc([N+](=O)[O-])cc([N+](=O)[O-])c3)n2CCCN)c1	broth dilution	DSM30104		> 64 µg/mL
CNC(C)C1CCC(N)C(OC2C(N)CC(N)C(OC3OCC(C)(O)C(NC)C3O)C2O)O1 (stereo not drawn)	broth dilution	ATCC13883		2 µg/mL
N[C@@H](Cc1c[nH]c2ccc(Cl)cc12)C(=O)O		MGH78578	18 h	> 200 µM
CC[C@H]1OC(=O)[C@H](C)[C@@H](O[C@H]2C[C@@](C)(OC)[C@@H](O)[C@H](C)O2)[C@H](C)[C@@H](O[C@@H]2O[C@H](C)C[C@H](N(C)C)[C@H]2O)[C@](C)(O)C[C@@H](C)C(=O)[C@H](C)[C@@H](O)[C@]1(C)O	broth dilution	ATCC43816		32 µg/mL
C[C@@H](O)[C@H]1C(=O)N2C(C(=O)O)=C(SCCN=CN)C[C@H]12	broth dilution	ATCC13883		4 µg/mL
